The source of these data is ChEMBL document CHEMBL3351454, “Design, synthesis, antimicrobial evaluation and molecular docking studies of some new thiophene, pyrazole and pyridone derivatives bearing sulfisoxazole moiety” (2014).

One may read the MIC as the smallest concentration in the dilution series that meets the test's criterion for growth inhibition.

Converted amounts (≈) assume the structure as drawn.

The test system of the first assay is Streptococcus pneumoniae. The assay is described as follows: Antimicrobial activity against Streptococcus pneumoniae RCMB 010010 assessed as absence of turbidity after 24 hrs. The assay is classed as functional. The conditions noted are these: RCMB 010010, 24 h. In outline: (§1)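 Broth microdilution in Müller–Hinton broth. DMF stocks at 1000 µg/mL were diluted in broth to give twofold serial dilutions over 500–0.007 µg/mL. Bacterial inoculum was about 10^6 CFU/mL in 96-well plates, sealed and incubated at 37 °C for 24 h in a humid chamber. MIC was taken as the lowest concentration with no visible turbidity. DMF and uninoculated-medium controls were included. Only compounds giving zones >10 mm were tested.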
As for `CC(=O)OC[C@H]1O[C@@H](Sc2c(C#N)c(-c3ccc(Cl)cc3)c(C#N)c(=O)n2-c2ccc(S(=O)(=O)Nc3onc(C)c3C)cc2)[C@H](OC(C)=O)[C@@H](OC(C)=O)[C@@H]1OC(C)=O`, the MIC was 0.06 µg/mL (≈ 0.0691 µM).

The next assay has as its system Escherichia coli. Description: Antimicrobial activity against Escherichia coli RCMB 010052 assessed as inhibition zone at 5 mg/ml after 24 hrs. The assay is classed as functional. The conditions noted are these: RCMB 010052, 24 h, read-out: IZ. In outline: (§2)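 Agar diffusion on nutrient agar seeded with 10^6 CFU/mL bacteria. Filter-paper disks were loaded with 100 µL of a 5 mg/mL compound solution in DMF, with a DMF-only control. Incubation was 37 °C for 24 h. Inhibition zone in mm (mean ± SD, triplicate plates) was measured beyond the 6 mm diameter.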
As for `CC(=O)OC[C@H]1O[C@@H](Sc2c(C#N)c(-c3ccc(Cl)cc3)c(C#N)c(=O)n2-c2ccc(S(=O)(=O)Nc3onc(C)c3C)cc2)[C@H](OC(C)=O)[C@@H](OC(C)=O)[C@@H]1OC(C)=O`, the zone of inhibition at 5000 µg/mL was determined as 23.2 mm.

The next assay relates to Klebsiella pneumoniae. The assay is described as follows: Antimicrobial activity against Klebsiella pneumoniae RCMB 010093 assessed as absence of turbidity after 24 hrs. The assay is classed as functional. The following applies: RCMB 010093, 24 h. Summed up: as §1
As to `CC(=O)OC[C@H]1O[C@@H](Sc2c(C#N)c(-c3ccc(Cl)cc3)c(C#N)c(=O)n2-c2ccc(S(=O)(=O)Nc3onc(C)c3C)cc2)[C@H](OC(C)=O)[C@@H](OC(C)=O)[C@@H]1OC(C)=O`, the MIC came out at 0.03 µg/mL (≈ 0.0346 µM).

In the next assay the test system is Klebsiella pneumoniae. Description: Antimicrobial activity against Klebsiella pneumoniae RCMB 010093 assessed as inhibition zone at 5 mg/ml after 24 hrs. The assay is classed as functional. The following applies: RCMB 010093, 24 h, read-out: IZ. In outline:
as §2
Take `CC(=O)OC[C@H]1O[C@@H](Sc2c(C#N)c(-c3ccc(Cl)cc3)c(C#N)c(=O)n2-c2ccc(S(=O)(=O)Nc3onc(C)c3C)cc2)[C@H](OC(C)=O)[C@@H](OC(C)=O)[C@@H]1OC(C)=O`: the zone of inhibition at 5000 µg/mL amounted to 25.8 mm.

In a further assay the test system is Staphylococcus epidermidis. The assay is described as follows: Antimicrobial activity against Staphylococcus epidermidis RCMB 010024 assessed as inhibition zone at 5 mg/ml after 24 hrs. The assay is classed as functional. The following applies: RCMB 010024, 24 h, read-out: IZ. Summed up: as §2
Take `CC(=O)OC[C@H]1O[C@@H](Sc2c(C#N)c(-c3ccc(Cl)cc3)c(C#N)c(=O)n2-c2ccc(S(=O)(=O)Nc3onc(C)c3C)cc2)[C@H](OC(C)=O)[C@@H](OC(C)=O)[C@@H]1OC(C)=O`: the zone of inhibition at 5000 µg/mL was found to be 24.2 mm.

The test system of another assay is Aspergillus fumigatus. Description: Antifungal activity against Aspergillus fumigatus RCMB 02568 assessed as inhibition zone at 5 mg/ml after 48 hrs. The assay is classed as functional. The following applies: RCMB 02568, 48 h, read-out: IZ. Summed up: (§3)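 Disk diffusion on nutrient agar seeded with 10^4 CFU/mL fungus. Sterile filter-paper disks carried 100 µL of a 5 mg/mL DMF solution, and DMF alone served as control. Plates were incubated at 25 °C for 48 h. Mean inhibition zone in mm ± SD was read beyond the 6 mm diameter, in triplicate.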
Take `CC(=O)OC[C@H]1O[C@@H](Sc2c(C#N)c(-c3ccc(Cl)cc3)c(C#N)c(=O)n2-c2ccc(S(=O)(=O)Nc3onc(C)c3C)cc2)[C@H](OC(C)=O)[C@@H](OC(C)=O)[C@@H]1OC(C)=O`: the zone of inhibition at 5000 µg/mL is 22.3 mm.

In another assay the test system is Geotrichum candidum. The assay is described as follows: Antifungal activity against Geotrichum candidum RCMB 05097 assessed as absence of turbidity after 48 hrs. The assay is classed as functional. The conditions noted are these: RCMB 05097, 48 h. In outline:
(§4)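 Broth microdilution in Sabouraud liquid medium. DMF stocks at 1000 µg/mL were diluted in broth to give twofold serial dilutions over 500–0.007 µg/mL. Fungal inoculum was about 10^4 CFU/mL in 96-well plates, sealed and incubated at 25 °C for 48 h in a humid chamber. MIC was taken as the lowest concentration with no visible turbidity. DMF and uninoculated-medium controls were included.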
In the case of `CC(=O)OC[C@H]1O[C@@H](Sc2c(C#N)c(-c3ccc(Cl)cc3)c(C#N)c(=O)n2-c2ccc(S(=O)(=O)Nc3onc(C)c3C)cc2)[C@H](OC(C)=O)[C@@H](OC(C)=O)[C@@H]1OC(C)=O`, the MIC was found to be 0.03 µg/mL (≈ 0.0346 µM).

In the next assay the test system is Streptococcus pneumoniae. Description: Antimicrobial activity against Streptococcus pneumoniae RCMB 010010 assessed as inhibition zone at 5 mg/ml after 24 hrs. The assay is classed as functional. The following applies: RCMB 010010, 24 h, read-out: IZ. In outline:
as §2
For `CC(=O)OC[C@H]1O[C@@H](Sc2c(C#N)c(-c3ccc(Cl)cc3)c(C#N)c(=O)n2-c2ccc(S(=O)(=O)Nc3onc(C)c3C)cc2)[C@H](OC(C)=O)[C@@H](OC(C)=O)[C@@H]1OC(C)=O`, the zone of inhibition at 5000 µg/mL was 25.1 mm.

The subject of a further assay is Geotrichum candidum. The assay is described as follows: Antifungal activity against Geotrichum candidum RCMB 05097 assessed as inhibition zone at 5 mg/ml after 48 hrs. The assay is classed as functional. The conditions noted are these: RCMB 05097, 48 h, read-out: IZ. Summed up: as §3
Take `CC(=O)OC[C@H]1O[C@@H](Sc2c(C#N)c(-c3ccc(Cl)cc3)c(C#N)c(=O)n2-c2ccc(S(=O)(=O)Nc3onc(C)c3C)cc2)[C@H](OC(C)=O)[C@@H](OC(C)=O)[C@@H]1OC(C)=O`: the zone of inhibition at 5000 µg/mL was found to be 25.8 mm.

In another assay the test system is Staphylococcus epidermidis. Description: Antimicrobial activity against Staphylococcus epidermidis RCMB 010024 assessed as absence of turbidity after 24 hrs. The assay is classed as functional. The following applies: RCMB 010024, 24 h. In outline:
as §1
For `CC(=O)OC[C@H]1O[C@@H](Sc2c(C#N)c(-c3ccc(Cl)cc3)c(C#N)c(=O)n2-c2ccc(S(=O)(=O)Nc3onc(C)c3C)cc2)[C@H](OC(C)=O)[C@@H](OC(C)=O)[C@@H]1OC(C)=O`, the MIC is 0.12 µg/mL (≈ 0.138 µM).

For another assay, the system named is Proteus vulgaris. The assay is described as follows: Antimicrobial activity against Proteus vulgaris RCMB 010085 assessed as inhibition zone at 5 mg/ml after 24 hrs. The conditions noted are these: RCMB 010085, 24 h, read-out: IZ. The assay is classed as functional. In outline: as §2
With `CC(=O)OC[C@H]1O[C@@H](Sc2c(C#N)c(-c3ccc(Cl)cc3)c(C#N)c(=O)n2-c2ccc(S(=O)(=O)Nc3onc(C)c3C)cc2)[C@H](OC(C)=O)[C@@H](OC(C)=O)[C@@H]1OC(C)=O`, the zone of inhibition at 5000 µg/mL came to 21.2 mm.

In the next assay the test system is Bacillus subtilis. The assay is described as follows: Antimicrobial activity against Bacillis subtilis RCMB 010067 assessed as inhibition zone at 5 mg/ml after 24 hrs. The assay is classed as functional. The conditions noted are these: RCMB 010067, 24 h, read-out: IZ. In outline:
as §2
In the case of `CC(=O)OC[C@H]1O[C@@H](Sc2c(C#N)c(-c3ccc(Cl)cc3)c(C#N)c(=O)n2-c2ccc(S(=O)(=O)Nc3onc(C)c3C)cc2)[C@H](OC(C)=O)[C@@H](OC(C)=O)[C@@H]1OC(C)=O`, the zone of inhibition at 5000 µg/mL is 29.8 mm.

The test system of the next assay is Syncephalastrum racemosum. Description: Antifungal activity against Syncephalastrum racemosum RCMB 05922 assessed as absence of turbidity after 48 hrs. The assay is classed as functional. The following applies: RCMB 05922, 48 h.
Consider `CC(=O)OC[C@H]1O[C@@H](Sc2c(C#N)c(-c3ccc(Cl)cc3)c(C#N)c(=O)n2-c2ccc(S(=O)(=O)Nc3onc(C)c3C)cc2)[C@H](OC(C)=O)[C@@H](OC(C)=O)[C@@H]1OC(C)=O`, for which the MIC was determined as 3.9 µg/mL (≈ 4.49 µM).

In the next assay the test system is Escherichia coli. Description: Antimicrobial activity against Escherichia coli RCMB 010052 assessed as absence of turbidity after 24 hrs. The assay is classed as functional. The conditions noted are these: RCMB 010052, 24 h. In outline: as §1
On to `CC(=O)OC[C@H]1O[C@@H](Sc2c(C#N)c(-c3ccc(Cl)cc3)c(C#N)c(=O)n2-c2ccc(S(=O)(=O)Nc3onc(C)c3C)cc2)[C@H](OC(C)=O)[C@@H](OC(C)=O)[C@@H]1OC(C)=O`, for which the MIC was 0.24 µg/mL (≈ 0.276 µM).

The next assay has as its system Syncephalastrum racemosum. Description: Antifungal activity against Syncephalastrum racemosum RCMB 05922 assessed as inhibition zone at 5 mg/ml after 48 hrs. The assay is classed as functional. The conditions noted are these: RCMB 05922, 48 h, read-out: IZ.
Take `CC(=O)OC[C@H]1O[C@@H](Sc2c(C#N)c(-c3ccc(Cl)cc3)c(C#N)c(=O)n2-c2ccc(S(=O)(=O)Nc3onc(C)c3C)cc2)[C@H](OC(C)=O)[C@@H](OC(C)=O)[C@@H]1OC(C)=O`: the zone of inhibition at 5000 µg/mL came to 20.3 mm.

Another assay relates to Bacillus subtilis. Description: Antimicrobial activity against Bacillis subtilis RCMB 010067 assessed as absence of turbidity after 24 hrs. The assay is classed as functional. The conditions noted are these: RCMB 010067, 24 h. Summed up:
as §1
For the molecule `CC(=O)OC[C@H]1O[C@@H](Sc2c(C#N)c(-c3ccc(Cl)cc3)c(C#N)c(=O)n2-c2ccc(S(=O)(=O)Nc3onc(C)c3C)cc2)[C@H](OC(C)=O)[C@@H](OC(C)=O)[C@@H]1OC(C)=O`, the MIC came to 0.007 µg/mL (≈ 0.00806 µM).

The next assay concerns Aspergillus fumigatus. Description: Antifungal activity against Aspergillus fumigatus RCMB 02568 assessed as absence of turbidity after 48 hrs. The assay is classed as functional. The conditions noted are these: RCMB 02568, 48 h. In outline:
as §4
In the case of `CC(=O)OC[C@H]1O[C@@H](Sc2c(C#N)c(-c3ccc(Cl)cc3)c(C#N)c(=O)n2-c2ccc(S(=O)(=O)Nc3onc(C)c3C)cc2)[C@H](OC(C)=O)[C@@H](OC(C)=O)[C@@H]1OC(C)=O`, the MIC is 0.49 µg/mL (≈ 0.564 µM).

The next assay deals with Proteus vulgaris. Description: Antimicrobial activity against Proteus vulgaris RCMB 010085 assessed as absence of turbidity after 24 hrs. The conditions noted are these: RCMB 010085, 24 h. The assay is classed as functional. Summed up: as §1
Turning to `CC(=O)OC[C@H]1O[C@@H](Sc2c(C#N)c(-c3ccc(Cl)cc3)c(C#N)c(=O)n2-c2ccc(S(=O)(=O)Nc3onc(C)c3C)cc2)[C@H](OC(C)=O)[C@@H](OC(C)=O)[C@@H]1OC(C)=O`, the MIC was found to be 0.98 µg/mL (≈ 1.13 µM).
